According to article PMC4118675 (Chembiochem : a European journal of chemical biology, 2014):
Entries after “also recorded” stand apart in the source; their conditions may differ.

Tests used:
[1] = system: FGF signaling; test: FGF reporter activation in Tg; assay type: in vivo, zebrafish; settings: for in vivo FGF hyperactivation activity (in words): Tg(dusp6:EGFP)pt6 embryos, SAR statement relative to 1
In short: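 Compound was added from 100X DMSO stocks (1% DMSO final). Time course was imaged hourly for 6 h; dose-response was read at 5 h. Embryos were anaesthetised with MS222 (40 μg/ml) and imaged at 4X (488/525 nm).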

[2] = system: Recombinant His-tagged Dusp6; test: In vitro OMFP phosphatase assay, ERK2 induced activation of DUSP6; assay type: biochemical; settings: 100 μM compound, with recombinant ERK2, OMFP substrate
In short: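 Recombinant His-tagged Dusp6 (250 ng), expressed in bacteria, was preincubated with 100 μM test compound. Recombinant ERK2 (210 ng) was added, then OMFP substrate (100 μM). Fluorescence (485/525 nm) was read every 10 min for 1 h at room temperature. Percent inhibition was taken at 10 min, within the linear range, from three independent experiments (mean ± SD). Vanadate was the positive control; one-way ANOVA with Tukey post hoc test.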

[3] = system: zebrafish embryos; test: Hatching study in zebrafish embryos; assay type: in vivo; settings: 6 hour exposure followed by washout; for embryos hatched (in words): exposure at their EC50 (1: 10 μM, 7: 5 μM)
[4] = system: DUSP; settings: bacterially produced recombinant protein, no ERK; cited from earlier work
[5] = biological target: T1, human c-Myc-DUSP1 (Homo sapiens, UniProt P28562); test: Chemical complementation assay for DUSP1; assay type: cell-based
T1 sequence (P28562 1-367): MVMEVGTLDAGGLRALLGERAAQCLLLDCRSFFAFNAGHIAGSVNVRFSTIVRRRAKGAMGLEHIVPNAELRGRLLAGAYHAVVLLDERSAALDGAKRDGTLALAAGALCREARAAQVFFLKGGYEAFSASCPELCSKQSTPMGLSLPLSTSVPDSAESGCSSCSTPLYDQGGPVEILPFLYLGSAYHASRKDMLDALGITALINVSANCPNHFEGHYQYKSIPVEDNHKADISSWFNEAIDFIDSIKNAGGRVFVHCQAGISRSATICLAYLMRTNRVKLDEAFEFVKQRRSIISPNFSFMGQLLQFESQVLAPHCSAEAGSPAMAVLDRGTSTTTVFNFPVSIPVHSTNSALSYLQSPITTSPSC
In short: (§1)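 Human c-Myc-tagged DUSP1 (in pcDNA3.1) or DUSP6 (in pSG5) transfected into HeLa cells, which were grown in DMEM with 10% FBS at 37 °C and 5% CO2. At 48 h, quadruplicate wells got a 15 min treatment with ten two-fold dilutions, then TPA (500 ng/ml) for 15 min. Cells were immunostained for pERK and c-Myc. IC50 came from a four-parameter logistic fit of KS values versus concentration.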

[6] = biological target: T2, human c-Myc-DUSP6 (Homo sapiens, UniProt Q16828); test: Chemical complementation assay for DUSP6; assay type: cell-based
T2 sequence (Q16828 1-381): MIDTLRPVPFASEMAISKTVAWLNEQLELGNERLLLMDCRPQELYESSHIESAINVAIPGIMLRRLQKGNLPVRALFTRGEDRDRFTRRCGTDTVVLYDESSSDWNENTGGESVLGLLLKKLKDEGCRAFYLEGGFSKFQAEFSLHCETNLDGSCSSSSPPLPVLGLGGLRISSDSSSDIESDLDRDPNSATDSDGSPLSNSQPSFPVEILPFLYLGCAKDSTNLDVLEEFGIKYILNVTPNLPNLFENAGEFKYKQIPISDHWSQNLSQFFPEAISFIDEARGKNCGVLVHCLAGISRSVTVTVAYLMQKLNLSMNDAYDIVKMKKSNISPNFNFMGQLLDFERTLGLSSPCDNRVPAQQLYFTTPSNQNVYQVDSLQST
In short: as §1

[7] = system: EA.hy926 cells; test: Cytotoxicity in cultured EA.hy926 cells; assay type: cell-based; settings: six hours, concentrations up to 50 μM
In short: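 EA.hy926 endothelial hybridoma cells were kept in DMEM with 10% FBS and 2 mM glutamine, plated at 10,000/well and allowed to attach overnight. They were exposed for 6 h to five-point 1/3 dilution gradients, with phenylarsine oxide as positive control. Live cells were stained with propidium iodide (1 μg/ml) and Hoechst 33342 (10 μg/ml), then imaged. Scored per field: nuclei count, nuclear condensation, % PI-positive cells.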

[8] = HeLa chemical complementation assay

Q: For `O=C1C(=Cc2ccc(Cl)cc2)C(NC2CCCCC2)c2ccccc21` (stereo not shown) [Compound 15], which “in vivo FGF hyperactivation activity (in words)” value [1] is on record?
A: Its value is “did not substantially change activity compared to 1”.

Q: With `O=C1C(=Cc2ccc(Cl)c(Cl)c2)C(NC2CCCCC2)c2ccccc21` (stereo not shown) [Compound 16] as the molecule, how does the “in vivo FGF hyperactivation activity (in words)” value [1] read?
A: Its value is “did not substantially change activity compared to 1”.

Q: What does the source list for `O=C1/C(=C/c2ccccc2)C(N2CCOCC2)c2ccccc21` (stereo not shown) [Compound 7]?
A: suppression of ERK-stimulated activation of DUSP6 (in words) [2]: significantly suppressed activation of DUSP6; in vivo FGF hyperactivation activity (in words) [1]: maximal activity; embryos hatched (in words) [3]: no embryos hatched

Q: For `O=C1/C(=C/c2ccccc2)C(NC2CCCCC2)c2ccccc21` (stereo not shown) [Compound 1, (E)-2-benzylidene-3-(cyclohexylamino)-2,3-dihydro-1H-inden-1-one], which “suppression of ERK-stimulated activation of DUSP6 (in words)” value [2] is on record?
A: The value was “significantly suppressed activation of DUSP6”.

Q: What about the “time at which GFP expression reached a maximum” value ([1]; 20 μM, 24 hpf embryos, stable for an additional hour) of the same molecule?
A: Its value is 5 h.

Q: And the “concentration of maximal FGF reporter activation” value ([1]; 5 hour time point, declined at higher concentrations)?
A: The value was 20 µM.

Q: And the “antiphosphatase activity in traditional biochemical assay (in words)” value [4]?
A: The value was “lacked antiphosphatase activity”.

Q: What about the IC50 [5] of the same molecule?
A: The IC50 was 8 ± 0.6 µM.

Q: What about the “embryos hatched (in words)” value [3] of the same molecule?
A: The value was “no embryos hatched”.

Q: What about the IC50 [6] of the same molecule?
A: Its IC50 is 13.3 ± 1.8 µM.

Q: Which “in vivo FGF hyperactivation activity (in words)” value [1] does the source give for `O=C1C(=Cc2ccccc2)C(Nc2ccccc2)c2ccccc21` (stereo not shown) [Compound 4] here?
A: The value was “abolished activity”.

Q: Which results are given for `O=C1/C(=C/c2ccccc2)C(NC2CCCCC2)c2cc(Br)ccc21` (stereo not shown) [Compound 19]?
A: suppression of ERK-stimulated activation of DUSP6 (in words) [2]: significantly suppressed activation of DUSP6; in vivo FGF hyperactivation activity (in words) [1]: tolerated; embryos hatched by 56 hpf ([3]; 20 μM (two times the EC50 for FGF activation)): 100%; cellular toxicity (in words) [7]: devoid of cellular toxicity

Q: Which “suppression of ERK-stimulated activation of DUSP6 (in words)” value [2] does the source give for `OC1C(=Cc2ccccc2)C(NC2CCCCC2)c2ccccc21` (stereo not shown) [Compound 31, 2-benzylidene-3-cyclohexylaminoindan-1-ol] here?
A: The value was “insignificant”.

Q: And the “in vivo FGF hyperactivation activity (in words)” value [1]?
A: Its value is “abolished activity”.

Q: For `COc1ccc(/C=C2/C(=O)c3ccccc3C2N2CCOCC2)cc1` (stereo not shown) [Compound 24], which “in vivo FGF hyperactivation activity (in words)” value [1] is on record?
A: Its value is “inactive; also recorded: abolished the activity”.

Q: What about the “DUSP1 inhibition in mammalian cells (in words)” value [5, 8] of the same molecule?
A: The value was “lacked antiphosphatase activity”.

Q: And the “DUSP6 inhibition in mammalian cells (in words)” value [6, 8]?
A: Its value is “lacked antiphosphatase activity”.
